From ChEMBL document CHEMBL1149790, “Synthesis of some novel thiourea derivatives obtained from 5-[(4-aminophenoxy)methyl]-4-alkyl/aryl-2,4-dihydro-3H-1,2,4-triazole-3-thiones and evaluation as antiviral/anti-HIV and anti-tuberculosis agents” (Eur J Med Chem, 2008)
In brackets after ≈: the same amount, converted by molar mass.

How the values were obtained:
[1] = system: Human immunodeficiency virus 1; assay: Antiviral activity against HIV1 3B in human MT4 cells assessed as protection against virus-induced cytopathogenicity by MTT assay; format: functional, organism-based; design: Activity: concentration or dose not given beside the values; settings: for IC50: Human immunodeficiency virus 1, 3B, MT4
Procedure, shortened: (§1)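 MT-4 cells at 6 × 10⁵ cells/ml infected with HIV-1 IIIB or HIV-2 ROD at 100–300 CCID50; compounds in serial five-fold dilutions, triplicate mock- and virus-infected wells. MTT viability read at 540 and 690 nm after 5 days, median OD of three wells; EC50 = 50% protection from viral cytopathic effect.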

[2] = system: Human immunodeficiency virus 2; assay: Antiviral activity against HIV2 ROD in human MT4 cells assessed as protection against virus-induced cytopathogenicity by MTT assay; format: functional, organism-based; design: Activity: concentration or dose not given beside the values; settings: for IC50: Human immunodeficiency virus 2, ROD, MT4; procedure, shortened: as §1
[3] = Cytotoxicity against human MT4 cells by MTT assay; format: cell-based
Procedure, shortened: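 Mock-infected MT-4 cells (6 × 10⁵ cells/ml) with serial five-fold compound dilutions in triplicate; MTT reduction read at 540 and 690 nm after 5 days, median OD of three wells; CC50 = concentration reducing OD540 of mock-infected control by 50%.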

[4] = Cytotoxicity against human HeLa cells; format: cell-based
Procedure, shortened: (§2)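 Uninfected cell cultures exposed to test compounds alongside antiviral assays; minimum cytotoxic concentration (MCC) = concentration causing a microscopically detectable alteration of cell morphology.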

[5] = system: Vesicular stomatitis virus; assay: Antiviral activity against vesicular stomatitis virus in human HeLa cells assessed as inhibition of virus-induced cytopathogenicity; format: functional
Procedure, shortened: (§3)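 Confluent cell monolayers (E6SM, HEL, HeLa or Vero, per line) inoculated with 100 CCID50 virus; 1 h adsorption, residual virus removed, then incubated with compound at 400, 200, 100 … µg/ml. Cytopathicity scored once complete in untreated virus controls; MIC = concentration inhibiting virus-induced cytopathicity.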

Coxsackievirus B4 [6] = assay: Antiviral activity against Coxsackie virus B4 in human HeLa cells assessed as inhibition of virus-induced cytopathogenicity; format: functional; settings: Enterovirus B; procedure, shortened: as §3
[7] = system: Respiratory syncytial virus; assay: Antiviral activity against respiratory syncytial virus in human HeLa cells assessed as inhibition of virus-induced cytopathogenicity; format: functional; procedure, shortened: as §3
[8] = Cytotoxicity against human E6SM cells; format: cell-based; settings: E6SM cells; procedure, shortened: as §2
[9] = Cytotoxicity against human HEL cells assessed as alteration of cell morphology; format: cell-based; procedure, shortened: as §2
Human alphaherpesvirus 1 [10] = assay: Antiviral activity against HSV1 KOS in human E6SM cells assessed as reduction of virus-induced cytopathogenicity; format: functional; settings: Human alphaherpesvirus 1, KOS; procedure, shortened: as §3
Human alphaherpesvirus 1 [11] = assay: Antiviral activity against HSV1 KOS in human HEL cells assessed as reduction of virus-induced cytopathogenicity; format: functional; settings: Human alphaherpesvirus 1, KOS; procedure, shortened: as §3
Human alphaherpesvirus 2 [12] = assay: Antiviral activity against HSV2 G in human E6SM cells assessed as reduction of virus-induced cytopathogenicity; format: functional; settings: Human alphaherpesvirus 2, G; procedure, shortened: as §3
Human alphaherpesvirus 2 [13] = assay: Antiviral activity against HSV2 G in human HEL cells assessed as reduction of virus-induced cytopathogenicity; format: functional; settings: Human alphaherpesvirus 2, G; procedure, shortened: as §3
[14] = system: Vesicular stomatitis virus; assay: Antiviral activity against in Vesicular stomatitis virus in human E6SM cells assessed as reduction of virus-induced cytopathogenicity; format: functional; procedure, shortened: as §3
[15] = system: Vesicular stomatitis virus; assay: Antiviral activity against in Vesicular stomatitis virus in human HEL cells assessed as reduction of virus-induced cytopathogenicity; format: functional; procedure, shortened: as §3
Human alphaherpesvirus 1 [16] = assay: Antiviral activity against thymidine kinase deficient and acyclovir resistant HSV1 KOS in human E6SM cells assessed as reduction of virus-induced cytopathogenicity; format: functional; settings: Human alphaherpesvirus 1, KOS; procedure, shortened: as §3
Human alphaherpesvirus 1 [17] = assay: Antiviral activity against thymidine kinase deficient and acyclovir resistant HSV1 KOS in human HEL cells assessed as reduction of virus-induced cytopathogenicity; format: functional; settings: Human alphaherpesvirus 1, KOS; procedure, shortened: as §3
Vero = assay: Cytotoxicity against african green monkey Vero cells; format: cell-based; settings: chlorocebus sabaeus; procedure, shortened: as §2
Coxsackievirus B4 [18] = assay: Antiviral activity against Coxsackie virus B4 in african green monkey Vero cells assessed as reduction of virus-induced cytopathogenicity; format: functional; settings: Enterovirus B; procedure, shortened: as §3
Punta Toro virus = assay: Antiviral activity against Punta Toro virus in african green monkey Vero cells assessed as reduction of virus-induced cytopathogenicity; format: functional; procedure, shortened: as §3
Human respirovirus 3 = assay: Antiviral activity against Parainfluenza 3 virus in african green monkey Vero cells assessed as reduction of virus-induced cytopathogenicity; format: functional; procedure, shortened: as §3
[19] = system: Mammalian orthoreovirus 1; assay: Antiviral activity against Reo virus 1 in african green monkey Vero cells assessed as reduction of virus-induced cytopathogenicity; format: functional; procedure, shortened: as §3
Sindbis virus = assay: Antiviral activity against Sindbis virus in african green monkey Vero cells assessed as reduction of virus-induced cytopathogenicity; format: functional; procedure, shortened: as §3

Row | SMILES | Activity [1] [%] | IC50 [1] [mg/L] | Activity [2] [%] | IC50 [2] [mg/L] | CC50 [3] [mg/L] | MCC [4] [µg/mL] | MIC [5] [mg/L] | MIC (Coxsackievirus B4 [6]) [mg/L] | MIC [7] [mg/L] | MCC [8] [µg/mL] | MCC [9] [µg/mL] | MIC (Human alphaherpesvirus 1 [10]) [mg/L] | MIC (Human alphaherpesvirus 1 [11]) [mg/L] | MIC (Human alphaherpesvirus 2 [12]) [mg/L] | MIC (Human alphaherpesvirus 2 [13]) [mg/L] | MIC [14] [mg/L] | MIC [15] [mg/L] | MIC (Human alphaherpesvirus 1 [16]) [mg/L] | MIC (Human alphaherpesvirus 1 [17]) [mg/L] | Activity (Vero) | also measured
1 | C=CCNC(=S)Nc1ccc(-c2nnc(SCc3ccc(Cl)cc3Cl)n2-c2ccccc2)cc1 | 1.5 | > 65.3 | 0 | > 65.3 | 65.3 (≈ 124 µM) | 80 | > 16 | > 16 | > 16 | ≥ 16 | ≥ 16 | > 16 | > 16 | > 16 | > 16 | > 16 | > 16 | > 16 | > 16 | >= 16 ug ml-1 | MIC (Coxsackievirus B4 [18]): > 16 mg/L; MIC (Punta Toro virus): > 16 mg/L; MIC (Human respirovirus 3): > 16 mg/L; MIC [19]: > 16 mg/L; MIC (Sindbis virus): > 16 mg/L
2 | S=C(Nc1ccccc1)Nc1ccc(-c2n[nH]c(=S)n2-c2ccccc2)cc1 | 25 | > 28.6 | 0 | > 28.6 | 28.6 (≈ 70.8 µM) | 80 | > 80 | > 80 | > 80 | ≥ 80 | ≥ 80 | > 80 | > 80 | > 80 | > 80 | > 80 | > 80 | > 80 | > 80 | 80 µg/mL | MIC (Coxsackievirus B4 [18]): > 16 mg/L; MIC (Punta Toro virus): > 16 mg/L; MIC (Human respirovirus 3): > 16 mg/L; MIC [19]: > 16 mg/L; MIC (Sindbis virus): > 16 mg/L
3 | CNC(=S)Nc1ccc(-c2n[nH]c(=S)n2C)cc1 | 1 | > 80.3 | 0 | > 80.3 | 80.3 (≈ 287 µM) | 400 | > 80 | > 80 | > 80 | 400 | 400 | 240 (≈ 859 µM) | 240 (≈ 859 µM) | 240 (≈ 859 µM) | 240 (≈ 859 µM) | > 80 | > 80 | > 80 | > 80 | 400 µg/mL | MIC (Coxsackievirus B4 [18]): > 80 mg/L; MIC (Punta Toro virus): > 80 mg/L; MIC (Human respirovirus 3): > 80 mg/L; MIC [19]: > 80 mg/L; MIC (Sindbis virus): > 80 mg/L
4 | C=CCNC(=S)Nc1ccc(-c2n[nH]c(=S)n2CCc2ccccc2)cc1 | 9 | > 13 | 0 | > 13 | 13 (≈ 32.9 µM) | 400 | > 80 | > 80 | > 80 | 400 | 400 | > 80 | > 80 | > 80 | > 80 | > 80 | > 80 | > 80 | > 80 | >= 80 ug ml-1 | MIC (Coxsackievirus B4 [18]): > 80 mg/L; MIC (Punta Toro virus): > 80 mg/L; MIC (Human respirovirus 3): > 80 mg/L; MIC [19]: > 80 mg/L; MIC (Sindbis virus): > 80 mg/L
5 | C=CCNC(=S)Nc1ccc(-c2n[nH]c(=S)n2CC=C)cc1 | 6.5 | > 65.4 | 0 | > 65.4 | 65.4 (≈ 197 µM) | 400 | > 80 | > 80 | > 80 | ≥ 80 | ≥ 80 | > 80 | > 80 | > 80 | > 80 | > 80 | > 80 | 240 (≈ 724 µM) | 240 (≈ 724 µM) | >= 80 ug ml-1 | MIC (Coxsackievirus B4 [18]): > 80 mg/L; MIC (Punta Toro virus): > 80 mg/L; MIC (Human respirovirus 3): > 80 mg/L; MIC [19]: > 80 mg/L; MIC (Sindbis virus): > 80 mg/L
6 | C=CCNC(=S)Nc1ccc(-c2n[nH]c(=S)n2-c2ccccc2)cc1 | 13.5 | > 55.1 | 0 | > 55.1 | 55.1 (≈ 150 µM) | ≥ 400 | > 400 | > 400 | > 400 | ≥ 80 | ≥ 80 | > 80 | > 80 | > 80 | > 80 | > 80 | > 80 | > 80 | > 80 | >= 400 ug ml-1 | MIC (Coxsackievirus B4 [18]): > 400 mg/L; MIC (Punta Toro virus): > 400 mg/L; MIC (Human respirovirus 3): > 400 mg/L; MIC [19]: > 400 mg/L; MIC (Sindbis virus): > 400 mg/L
7 | CCCCCCNC(=S)Nc1ccc(-c2n[nH]c(=S)n2CC)cc1 | 21 | > 2.58 | 3 | > 2.58 | 2.58 (≈ 7.1 µM) | ≥ 400 | > 400 | > 400 | > 400 | 400 | 400 | > 80 | > 80 | > 80 | > 80 | > 80 | > 80 | > 80 | > 80 | 400 µg/mL | MIC (Coxsackievirus B4 [18]): > 80 mg/L; MIC (Punta Toro virus): > 80 mg/L; MIC (Human respirovirus 3): > 80 mg/L; MIC [19]: > 80 mg/L; MIC (Sindbis virus): > 80 mg/L
